Test results taken from ChEMBL document CHEMBL5058577, “EUbOPEN Chemogenomics Library 2 (Multiplex)” (2022).

Test system: Fibroblast
Experiment: Multiplex assay against human fibroblast
Assay type: toxicity, cell-based
Outline: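 Cells stained live at seeding with Hoechst33342, BioTracker Green Microtubule Cytoskeleton Dye, MitoTracker Red and Annexin V Alexa Fluor 680 were imaged on a CQ1 microscope at 37°C and 5% CO2 after compound addition. Their classification by CellPathfinder machine-learning gating ran from Hoechst high-intensity objects versus normal cells, to healthy, pyknosed or fragmented nuclei among normal cells, to mitotic or apoptotic among pyknosed cells. Tubulin, mitochondrial-mass and membrane-permeability phenotypes are per cents of healthy-nucleus cells.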

[1] = 12 h, 1 µM, compound concentration 1 uM, replicate 1
[2] = 12 h, 1 µM, compound concentration 1 uM, replicate 2
[3] = 12 h, 10 µM, compound concentration 10 uM, replicate 1
[4] = 12 h, 10 µM, compound concentration 10 uM, replicate 2
[5] = 24 h, 1 µM, compound concentration 1 uM, replicate 1
[6] = 24 h, 1 µM, compound concentration 1 uM, replicate 2
[7] = 24 h, 10 µM, compound concentration 10 uM, replicate 1
[8] = 24 h, 10 µM, compound concentration 10 uM, replicate 2
[9] = 48 h, 1 µM, compound concentration 1 uM, replicate 1
[10] = 48 h, 1 µM, compound concentration 1 uM, replicate 2
[11] = 48 h, 10 µM, compound concentration 10 uM, replicate 1
[12] = 48 h, 10 µM, compound concentration 10 uM, replicate 2

`Cc1c(Cc2ccc3ccccc3n2)c2cc(F)ccc2n1CC(=O)O` [TIMAPIPRANT] was tested, and the “Population Apoptotic (%)” value [1] was 41%, the “Population Fragmented Nuclei (%)” value [1] was 12% and the “Population Healthy Nuclei (%)” value [1] was 67%. The “Population Hoechst High Intensity Objects (%)” value [1] was 5%, the “Population Membrane Permeable-Phenotype (%)” value [1] was 1% and the “Population Mitochondria Different-Phenotype (%)” value [1] was 7%. The “Population Mitotic Cells (%)” value [1] was 58%, the “Population Normal (%)” value [1] was 94% and the “Population Pyknosed Nuclei (%)” value [1] was 19%. For the same compound, the “Population Tubulin-Different-Phenotype (%)” value [1] was 26%, the “Total Cell Count” value [1] was 171 and the “Population Apoptotic (%)” value [2] was 33%. The “Population Fragmented Nuclei (%)” value [2] was 28%, the “Population Healthy Nuclei (%)” value [2] was 49% and the “Population Membrane Permeable-Phenotype (%)” value [2] was 9%. The “Population Mitochondria Different-Phenotype (%)” value [2] was 4%, the “Population Mitotic Cells (%)” value [2] was 66% and the “Population Pyknosed Nuclei (%)” value [2] was 22%. The “Population Tubulin-Different-Phenotype (%)” value [2] was 43%, the “Total Cell Count” value [2] was 142 and the “Population Apoptotic (%)” value [3] was 66%. The “Population Fragmented Nuclei (%)” value [3] was 13%, the “Population Healthy Nuclei (%)” value [3] was 77% and the “Population Hoechst High Intensity Objects (%)” value [3] was 2%. For the same compound, the “Population Membrane Permeable-Phenotype (%)” value [3] was 0%, the “Population Mitochondria Different-Phenotype (%)” value [3] was 7% and the “Population Mitotic Cells (%)” value [3] was 33%. The “Population Normal (%)” value [3] was 97%, the “Population Pyknosed Nuclei (%)” value [3] was 8% and the “Population Tubulin-Different-Phenotype (%)” value [3] was 35%. The “Total Cell Count” value [3] was 147, the “Population Apoptotic (%)” value [4] was 53% and the “Population Fragmented Nuclei (%)” value [4] was 26%. The “Population Healthy Nuclei (%)” value [4] was 53%, the “Population Hoechst High Intensity Objects (%)” value [4] was 5% and the “Population Membrane Permeable-Phenotype (%)” value [4] was 1%. For the same compound, the “Population Mitotic Cells (%)” value [4] was 46%, the “Population Normal (%)” value [4] was 95% and the “Population Pyknosed Nuclei (%)” value [4] was 19%. For the same compound, the “Population Tubulin-Different-Phenotype (%)” value [4] was 43%, the “Total Cell Count” value [4] was 160 and the “Population Apoptotic (%)” value [5] was 33%. The “Population Fragmented Nuclei (%)” value [5] was 9%, the “Population Healthy Nuclei (%)” value [5] was 73% and the “Population Hoechst High Intensity Objects (%)” value [5] was 1%. For the same compound, the “Population Membrane Permeable-Phenotype (%)” value [5] was 3%, the “Population Mitochondria Different-Phenotype (%)” value [5] was 2% and the “Population Mitotic Cells (%)” value [5] was 66%. The “Population Normal (%)” value [5] was 98%, the “Population Pyknosed Nuclei (%)” value [5] was 17% and the “Population Tubulin-Different-Phenotype (%)” value [5] was 26%. The “Total Cell Count” value [5] was 158, the “Population Apoptotic (%)” value [6] was 47% and the “Population Fragmented Nuclei (%)” value [6] was 30%. For the same compound, the “Population Healthy Nuclei (%)” value [6] was 52%, the “Population Hoechst High Intensity Objects (%)” value [6] was 5% and the “Population Membrane Permeable-Phenotype (%)” value [6] was 7%. For the same compound, the “Population Mitochondria Different-Phenotype (%)” value [6] was 4%, the “Population Mitotic Cells (%)” value [6] was 52% and the “Population Normal (%)” value [6] was 94%. The “Population Tubulin-Different-Phenotype (%)” value [6] was 38%, the “Total Cell Count” value [6] was 142 and the “Population Apoptotic (%)” value [7] was 66%. For the same compound, the “Population Fragmented Nuclei (%)” value [7] was 14%, the “Population Healthy Nuclei (%)” value [7] was 77% and the “Population Hoechst High Intensity Objects (%)” value [7] was 2%. The “Population Membrane Permeable-Phenotype (%)” value [7] was 0%, the “Population Mitochondria Different-Phenotype (%)” value [7] was 6% and the “Population Mitotic Cells (%)” value [7] was 33%. For the same compound, the “Population Normal (%)” value [7] was 97%, the “Population Pyknosed Nuclei (%)” value [7] was 8% and the “Population Tubulin-Different-Phenotype (%)” value [7] was 30%. For the same compound, the “Total Cell Count” value [7] was 150, the “Population Apoptotic (%)” value [8] was 52% and the “Population Fragmented Nuclei (%)” value [8] was 29%. For the same compound, the “Population Healthy Nuclei (%)” value [8] was 58%, the “Population Hoechst High Intensity Objects (%)” value [8] was 7% and the “Population Membrane Permeable-Phenotype (%)” value [8] was 3%. For the same compound, the “Population Mitochondria Different-Phenotype (%)” value [8] was 10%, the “Population Mitotic Cells (%)” value [8] was 47% and the “Population Normal (%)” value [8] was 92%. For the same compound, the “Population Pyknosed Nuclei (%)” value [8] was 12%, the “Population Tubulin-Different-Phenotype (%)” value [8] was 52% and the “Total Cell Count” value [8] was 164. The “Population Apoptotic (%)” value [9] was 72%, the “Population Fragmented Nuclei (%)” value [9] was 15% and the “Population Healthy Nuclei (%)” value [9] was 72%. The “Population Hoechst High Intensity Objects (%)” value [9] was 7%, the “Population Membrane Permeable-Phenotype (%)” value [9] was 0% and the “Population Mitochondria Different-Phenotype (%)” value [9] was 2%. The “Population Mitotic Cells (%)” value [9] was 27%, the “Population Normal (%)” value [9] was 92% and the “Population Pyknosed Nuclei (%)” value [9] was 12%. For the same compound, the “Population Tubulin-Different-Phenotype (%)” value [9] was 25%, the “Total Cell Count” value [9] was 162 and the “Population Apoptotic (%)” value [10] was 61%. The “Population Fragmented Nuclei (%)” value [10] was 36%, the “Population Healthy Nuclei (%)” value [10] was 48% and the “Population Hoechst High Intensity Objects (%)” value [10] was 6%. The “Population Membrane Permeable-Phenotype (%)” value [10] was 2%, the “Population Mitochondria Different-Phenotype (%)” value [10] was 1% and the “Population Mitotic Cells (%)” value [10] was 38%. The “Population Normal (%)” value [10] was 94%, the “Population Pyknosed Nuclei (%)” value [10] was 14% and the “Population Tubulin-Different-Phenotype (%)” value [10] was 34%. The “Total Cell Count” value [10] was 150, the “Population Apoptotic (%)” value [11] was 66% and the “Population Fragmented Nuclei (%)” value [11] was 18%. The “Population Healthy Nuclei (%)” value [11] was 75%, the “Population Hoechst High Intensity Objects (%)” value [11] was 5% and the “Population Membrane Permeable-Phenotype (%)” value [11] was 0%. For the same compound, the “Population Mitochondria Different-Phenotype (%)” value [11] was 3%, the “Population Mitotic Cells (%)” value [11] was 33% and the “Population Normal (%)” value [11] was 94%. For the same compound, the “Population Pyknosed Nuclei (%)” value [11] was 6%, the “Population Tubulin-Different-Phenotype (%)” value [11] was 31% and the “Total Cell Count” value [11] was 152. The “Population Apoptotic (%)” value [12] was 60%, the “Population Fragmented Nuclei (%)” value [12] was 30% and the “Population Healthy Nuclei (%)” value [12] was 59%. For the same compound, the “Population Hoechst High Intensity Objects (%)” value [12] was 2%, the “Population Membrane Permeable-Phenotype (%)” value [12] was 1% and the “Population Mitochondria Different-Phenotype (%)” value [12] was 1%. For the same compound, the “Population Mitotic Cells (%)” value [12] was 40%, the “Population Normal (%)” value [12] was 97% and the “Population Pyknosed Nuclei (%)” value [12] was 9%. For the same compound, the “Population Tubulin-Different-Phenotype (%)” value [12] was 37% and the “Total Cell Count” value [12] was 157.
